Square brackets hold non-standard residues; d marks the D form. Peptide text beside a SMILES is read from it. * marks the point of attachment. Benzoyl(4-tBu) = CC(C)(C)c1ccc(C(=O)*)cc1; Lys(Et2) = CCN(CC)CCCC[C@H](N)C(=O)O
Key:
[1] = biological target: T1, CBX2 (Homo sapiens, UniProt Q14781); assay: TR-FRET competition assay, CBX2 chromodomain with UNC4195 tracer; format: binding
T1 sequence (Q14781 9-66): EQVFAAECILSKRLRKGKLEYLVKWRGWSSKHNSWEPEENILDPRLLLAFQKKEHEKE
In short: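 His-tagged protein, biotinylated tracer and TR-FRET reagent (Eu-streptavidin, anti-6X-His ULight antibody) premixed in 20 mM Tris pH 7.5, 150 mM NaCl, 0.05% Tween 20, 2 mM DTT. Added to plates pre-stamped from 10 mM DMSO stocks (100X). Shaken 1 min, spun 1000 x g 2 min, 1 h dark. DMSO and competitor full-column controls per plate. Follow-up used 10-point threefold dilutions and a four-parameter fit for IC50.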

[2] = biological target: T2, CBX7 (Homo sapiens, UniProt O95931); assay: TR-FRET competition assay, CBX7 chromodomain with UNC4195 tracer; format: binding
T2 sequence (O95931 8-62): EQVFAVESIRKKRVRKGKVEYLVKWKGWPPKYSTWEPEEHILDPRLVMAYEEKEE

[3] = biological target: T3, MPP8 (Homo sapiens, UniProt Q99549); assay: TR-FRET competition assay, MPP8 chromodomain with H3K9me3 tracer; format: binding
T3 sequence (Q99549 55-116): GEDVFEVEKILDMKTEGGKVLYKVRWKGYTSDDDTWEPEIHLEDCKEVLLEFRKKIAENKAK
In short: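 His-tagged protein plus biotinylated tracer peptide with Eu-streptavidin and anti-6X-His ULight antibody, in 20 mM Tris pH 7.5, 150 mM NaCl, 0.05% Tween 20, 2 mM DTT; 10 µL total. Test compound: 16-point threefold dilution in buffer, in triplicate. Mixed, centrifuged, equilibrated 1 h in the dark, then read. Percent inhibition relative to DMSO (0%) and 100 µM competitor (100%); four-parameter fit gives IC50.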

[4] = biological target: CBX5 (Homo sapiens, UniProt P45973); details: affinity of CBX5 for H3K9me3; cited from earlier work
Sequence of CBX5 (P45973 18-75): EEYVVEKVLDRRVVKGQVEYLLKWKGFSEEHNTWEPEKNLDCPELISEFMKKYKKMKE

[5] = biological target: T3, MPP8; details: MPP8 binding the tracer peptide H3K9me3; cited from earlier work

CCN(CC)CCCC[C@H](NC(=O)[C@H](CC(C)C)NC(=O)[C@H](C)NC(=O)[C@H](Cc1ccccc1)NC(=O)c1ccc(C(C)(C)C)cc1)C(=O)N[C@@H](CO)C(=O)OC [UNC3866] ({Benzoyl(4-tBu)}-FAL[Lys(Et2)]S-OMe)
IC50 [1]: 1500 nM
inhibition ([1]; single-dose 25 µM, pilot screen in duplicate, 100% = 100 µM UNC3866): 100%
IC50 [2]: 60 nM
IC50 [3]: 1000 nM

ARTKQTARK(Me3)STGGKAPRKQL-K(Biotin)-NH2 [H3K9me3]
Kd [4]: ~30000 nM
affinity [5]: sub-micromolar

From publication PMC6586500 (SLAS discovery : advancing life sciences R & D, 2019)
